This note sets out measurements from ChEMBL document CHEMBL3244344, “Nucleoside conjugates as potential antitumor agents. 2. Synthesis and biological activity of 1-(beta-D-arabinofuranosyl)cytosine conjugates of prednisolone and prednisone” (J Med Chem, 1979).

Data set [1] concerns Mus musculus. The data set can be described thus: Toxicity in C3D2F1/J mouse allografted with mouse L1210 cells assessed as body weight change at 25 mg/kg, ip qd administered for 5 days measured on day 8 (reference value: 1.81 +/- 0.79 g). Conditions: in vivo, 120 h. Set-up: dose 25 mg/kg, route intraperitoneal. It counts as organism-based.
In data set [2] the test system is L1210. Briefly: Antitumor activity against mouse L1210 cells allografted in C3D2F1/J mouse assessed as increase in life span at 50 mg/kg, ip qd administered for 5 days relative to control. It counts as functional. Conditions: 120 h, route intraperitoneal.
For data set [3], the system named is Mus musculus. The data set can be described thus: Toxicity in C3D2F1/J mouse allografted with mouse L1210 cells assessed as body weight change at 75 mg/kg, ip qd administered for 5 days measured on day 8 (reference value: 1.81 +/- 0.79 g). It counts as organism-based. Set-up: dose 75 mg/kg, route intraperitoneal. The settings on record: in vivo, 120 h.
Data set [4] relates to L1210. Briefly: Antitumor activity against mouse L1210 cells allografted in C3D2F1/J mouse assessed as increase in life span at 25 mg/kg, ip qd administered for 5 days relative to control. It counts as functional. The settings on record: 120 h, route intraperitoneal.
Data set [5] in a line: Metabolic stability in baboon plasma assessed as remaining compound level at 5 umol at 37 degC after 24 hrs by UV analysis. Format: ADME, cell-free. Conditions: papio anubis, read-out: Stability. In outline:
(§1)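 5 μmol conjugate in 0.5 mL fresh baboon plasma, incubated at 37 °C for 24 h. Intact conjugate and products were separated by paper chromatography with authentic markers.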

A short description of data set [6]: Drug degradation assessed as compound hydrolysis at 5 umol at pH 4.8 at 25 degC after 24 hrs by UV analysis in presence of wheat germ acid phosphatase. Format: physicochemical. Conditions: read-out: Drug degradation. In outline:
(§2)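 5 μmol conjugate in NaOAc buffer (pH 4.8) with 3 mg crude wheat germ acid phosphatase, 0.5 mL total, held at 25 °C for 24 h. Products were separated by paper chromatography against authentic markers.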

Data set [7] in a line: Drug degradation in baboon plasma at 5 umol at 37 degC after 24 hrs by UV analysis. Format: ADME, cell-free. Conditions: papio anubis, read-out: Drug degradation. Summed up:
as §1

Data set [8] concerns L1210. The data set can be described thus: Antitumor activity against mouse L1210 cells allografted in C3D2F1/J mouse assessed as median survival time at 50 mg/kg, ip qd administered for 5 days (reference value: 9 days). Format: functional. The settings on record: route intraperitoneal.
In data set [9] the test system is Mus musculus. The data set can be described thus: Toxicity in C3D2F1/J mouse allografted with mouse L1210 cells assessed as body weight change at 50 mg/kg, ip qd administered for 5 days measured on day 8 (reference value: 1.81 +/- 0.79 g). It counts as organism-based. Details: dose 50 mg/kg, route intraperitoneal. The settings on record: in vivo, 120 h.
In data set [10] the test system is Mus musculus. The data set can be described thus: Toxicity in C3D2F1/J mouse allografted with mouse L1210 cells assessed as body weight change at 100 mg/kg, ip qd administered for 5 days measured on day 8 (reference value: 1.81 +/- 0.79 g). Format: organism-based. Details: dose 100 mg/kg, route intraperitoneal. The settings on record: in vivo, 120 h.
Data set [11] in a line: Drug degradation assessed as steroid formation at 5 umol at pH 9 after 24 hrs by UV analysis in presence of Crotalus adamanteus 5'-nucleotidase. Format: physicochemical. The settings on record: buffer, pH 9, 24 h. Summed up: (§3)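 Crude Crotalus adamanteus venom: 5 μmol conjugate in Tris-HCl buffer (pH 8.8) with 2.5 mg venom, 0.5 mL total, incubated 37 °C for 24 h. Products were resolved by paper chromatography alongside authentic markers.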

The subject of data set [12] is L1210. Briefly: Antitumor activity against mouse L1210 cells allografted in C3D2F1/J mouse assessed as median survival time at 75 mg/kg, ip qd administered for 5 days (reference value: 9 days). It counts as functional. The settings on record: route intraperitoneal.
Data set [13] has as its system L1210. Briefly: Antitumor activity against mouse L1210 cells allografted in C3D2F1/J mouse assessed as median survival time at 25 mg/kg, ip qd administered for 5 days (reference value: 9 days). It counts as functional. Conditions: route intraperitoneal.
Data set [14] concerns L1210. The data set can be described thus: Antitumor activity against mouse L1210 cells allografted in C3D2F1/J mouse assessed as increase in life span at 100 mg/kg, ip qd administered for 5 days relative to control. The settings on record: 120 h, route intraperitoneal. It counts as functional.
Data set [15] relates to L1210. Briefly: Antitumor activity against mouse L1210 cells allografted in C3D2F1/J mouse assessed as median survival time at 100 mg/kg, ip qd administered for 5 days (reference value: 9 days). It counts as functional. Conditions: route intraperitoneal.
Data set [16] in a line: Drug degradation assessed as ara-C formation at 5 umol at pH 9 after 24 hrs by UV analysis in presence of Crotalus adamanteus 5'-nucleotidase. It counts as physicochemical. Conditions: buffer, pH 9, 24 h. Summed up: as §3
A short description of data set [17]: Hydrolytic stability of the compound assessed as remaining compound level at 5 umol at pH 4.8 at 25 degC after 24 hrs by UV analysis in presence of wheat germ acid phosphatase. Format: physicochemical. The settings on record: read-out: Stability. In outline: as §2
The nature of data set [18]: Hydrolytic stability of the compound at 5 umol at pH 8 at 25 degC after 24 hrs by UV analysis in presence of bacterial alkaline phosphatase. It counts as physicochemical. Conditions: isolated protein, pH 8, 24 h. In outline:
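5 μmol conjugate in Tris-HCl (pH 8.0) with bacterial alkaline phosphatase suspension, 0.5 mL total, incubated at 25 °C for 24 h. Paper chromatography against authentic markers.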

The test system of data set [19] is L1210. The data set can be described thus: Antitumor activity against mouse L1210 cells allografted in C3D2F1/J mouse assessed as increase in life span at 75 mg/kg, ip qd administered for 5 days relative to control. It counts as functional. The settings on record: 120 h, route intraperitoneal.
Data set [20] deals with L1210. Briefly: Cytotoxicity against mouse L1210 cells assessed as growth inhibition measured at 72 hrs by trypan blue exclusion assay. Format: functional. The settings on record: L1210, 72 h, read-out: ED50 (the source's name). In outline:
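L1210 mouse lymphoid leukemia cells seeded at 2–3 × 10⁵ cells/mL in RPMI 1640 + 10% fetal calf serum with compound (from Me2SO stock, final Me2SO 0.5%, compound 100 μM or lower). Viable cells counted by 0.05% Trypan blue exclusion in a hemocytometer at 24, 48, 72 h. Treated/untreated density ratio. ED50 at 72 h interpolated from response curves of three separate experiments.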

Data set [21] has as its system L1210. The data set can be described thus: Antitumor activity against mouse L1210 cells allografted in C3D2F1/J mouse assessed as increase in life span at 18.2 mg/kg, ip qd administered for 5 days co-administered with 27 mg/kg prednisolone relative to control. It counts as functional.
Data set [22] has as its system L1210. Briefly: Antitumor activity against mouse L1210 cells allografted in C3D2F1/J mouse assessed as median survival time at 18.2 mg/kg, ip qd administered for 5 days (reference value: 10 days). Format: functional. Conditions: route intraperitoneal.
In data set [23] the test system is Mus musculus. The data set can be described thus: Toxicity in C3D2F1/J mouse allografted with mouse L1210 cells assessed as body weight change at 18.2 mg/kg, ip qd administered for 5 days measured on day 8 co-administered with 27 mg/kg prednisolone (reference value: 1.81 +/- 0.79 g). Conditions: in vivo, 120 h. It counts as organism-based.
Data set [24] concerns L1210. The data set can be described thus: Antitumor activity against mouse L1210 cells allografted in C3D2F1/J mouse assessed as increase in life span at 18.3 mg/kg, ip qd administered for 5 days co-administered with 27 mg/kg prednisone relative to control. It counts as functional.
Data set [25] has as its system Mus musculus. Briefly: Toxicity in C3D2F1/J mouse allografted with mouse L1210 cells assessed as body weight change at 18.3 mg/kg, ip qd administered for 5 days measured on day 8 co-administered with 27 mg/kg prednisone (reference value: 1.81 +/- 0.79 g). It counts as organism-based. The settings on record: in vivo, 120 h.
Data set [26] concerns L1210. Briefly: Antitumor activity against mouse L1210 cells allografted in C3D2F1/J mouse assessed as median survival time at 18.2 mg/kg, ip qd administered for 5 days co-administered with 27 mg/kg prednisolone (reference value: 9 days). It counts as functional.
Data set [27] relates to Mus musculus. Briefly: Toxicity in C3D2F1/J mouse allografted with mouse L1210 cells assessed as body weight change at 18.2 mg/kg, ip qd administered for 5 days measured on day 8 (reference value: 1.81 +/- 0.79 g). Format: organism-based. Set-up: dose 18.2 mg/kg, route intraperitoneal. The settings on record: in vivo, 120 h.
For data set [28], the system named is L1210. The data set can be described thus: Antitumor activity against mouse L1210 cells allografted in C3D2F1/J mouse assessed as increase in life span at 18.2 mg/kg, ip qd administered for 5 days relative to control. The settings on record: 120 h, route intraperitoneal. It counts as functional.
The test system of data set [29] is L1210. The data set can be described thus: Antitumor activity against mouse L1210 cells allografted in C3D2F1/J mouse assessed as median survival time at 25 mg/kg, ip qd administered for 5 days (reference value: 8 days). Format: functional. Conditions: route intraperitoneal.
The test system of data set [30] is L1210. Briefly: Antitumor activity against mouse L1210 cells allografted in C3D2F1/J mouse assessed as median survival time at 18.3 mg/kg, ip qd administered for 5 days co-administered with 27 mg/kg prednisone (reference value: 9 days). Format: functional.
Data set [31] concerns Mus musculus. The data set can be described thus: Toxicity in C3D2F1/J mouse allografted with mouse L1210 cells assessed as body weight change at 27 mg/kg, ip qd administered for 5 days measured on day 8 (reference value: 1.81 +/- 0.79 g). Format: organism-based. Set-up: dose 27 mg/kg, route intraperitoneal. The settings on record: in vivo, 120 h.
For data set [32], the system named is L1210. Briefly: Antitumor activity against mouse L1210 cells allografted in C3D2F1/J mouse assessed as increase in life span at 27 mg/kg, ip qd administered for 5 days relative to control. It counts as functional. Conditions: 120 h, route intraperitoneal.
Data set [33] deals with L1210. Briefly: Antitumor activity against mouse L1210 cells allografted in C3D2F1/J mouse assessed as median survival time at 27 mg/kg, ip qd administered for 5 days (reference value: 10 days). It counts as functional. The settings on record: route intraperitoneal.

For the compound `C[C@]12C=CC(=O)C=C1CC[C@@H]1[C@@H]2[C@@H](O)C[C@@]2(C)[C@H]1CC[C@]2(O)C(=O)CO[P+]([O-])(O)OC[C@H]1O[C@@H](n2ccc(N)nc2=O)[C@@H](O)[C@@H]1O` (stereo not given in full), the Activity in [1] is reported as -0.07 g; in data set [3] it was -0.71 g; in [9], -0.28 g; in data set [10], -1.5 g. Further, the ILS at 50 mg/kg in [2] was found to be 88.9%. Further, the ILS at 25 mg/kg in data set [4] came to 72.7%. The remaining at 24 h, 5 umol was found to be 44% in [5] and 8% in data set [17]. Moreover, the metabolised at 24 h, 5 umol in [6] was found to be 86%; in [7] it was 39%. Further, the MST in data set [8] was found to be 17 days; in [12] it was 16 days; in data set [13], 15.5 days; in data set [15], 10.5 days. Moreover, the Drug degradation in data set [11] and in [16] was 50% throughout. In data set [14], the ILS at 100 mg/kg stood at 16.7%. Moreover, the Stability entry in data set [18] is given as “Stable”. Further, the ILS at 75 mg/kg in [19] turned out to be 77.8%. Moreover, the EC50 in [20] worked out at 50 nM.
As to `Nc1ccn([C@@H]2O[C@H](CO)[C@@H](O)[C@@H]2O)c(=O)n1` [CYTARABINE], the ILS in data set [21] came out at 40%; in data set [24], 44%. Further, the Activity in data set [1] is recorded as -3.8 g; in data set [23], -2.46 g; in data set [9], -4.2 g; in [25], -1.25 g; in data set [27] it was -3.64 g. Besides, the ILS at 50 mg/kg in data set [2] worked out at 11.1%. Besides, in data set [4], the ILS at 25 mg/kg is 18.8%. The MST in data set [22] is 14.5 days; in data set [8], 10 days; in data set [26] it was 14 days; in data set [29], 9.5 days; in data set [30] it was 13 days. In addition, the ILS at 18.2 mg/kg in data set [28] was determined as 45%. The EC50 in [20] was found to be 100 nM.
In the case of `C[C@]12C=CC(=O)C=C1CC[C@@H]1[C@@H]2[C@@H](O)C[C@@]2(C)[C@H]1CC[C@]2(O)C(=O)CO` [PREDNISOLONE], the Activity in data set [31] was -0.85 g. Moreover, the ILS at 27 mg/kg in data set [32] is -5%. For the same compound, the MST in data set [33] amounted to 9.5 days. The EC50 in data set [20] is 100000 nM.
